Reference: paper PMC2863310 (Pigment cell & melanoma research, 2009)
One block for each compound: values may come before it. Residues, ends and D or L forms follow the SMILES beside them. *: point of attachment. Cbz = O=C(OCc1ccccc1)*

How the values were obtained:
GST-Siah2 [1] = target: T1, GST-Siah2 (Mus musculus, UniProt Q06986); test: In vitro ubiquitination assay, Western blot with anti-ubiquitin; format: biochemical
T1 sequence (Q06986 1-325): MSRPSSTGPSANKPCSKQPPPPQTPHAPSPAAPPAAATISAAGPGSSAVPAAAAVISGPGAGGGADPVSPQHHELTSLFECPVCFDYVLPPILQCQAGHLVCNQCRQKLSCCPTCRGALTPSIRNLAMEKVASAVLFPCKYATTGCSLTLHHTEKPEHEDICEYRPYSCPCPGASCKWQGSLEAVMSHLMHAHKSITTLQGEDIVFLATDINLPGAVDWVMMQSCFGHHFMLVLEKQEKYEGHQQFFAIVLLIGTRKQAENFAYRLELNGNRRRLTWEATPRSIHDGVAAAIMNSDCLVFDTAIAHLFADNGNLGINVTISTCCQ
In short: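 GST-Siah2 (with GST-RNF5 and GST-Siah2 RING mutant in parallel), bacterially expressed, glutathione-purified. Reactions on glutathione beads in 50 mM Tris-HCl pH 8.0, 5 mM MgCl2, 0.5 mM DTT, 2 mM NaF, with HA-ubiquitin (2 µg), 2 mM ATP, E1 (50 ng) and His-UbcH5b (250 ng), 45 min, 37°C, with shaking. Test compound at 100 µM or a concentration series. Read-out: 8% SDS-PAGE, anti-ubiquitin blot; anti-GST for input.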

GST-Siah2 [2] = target: T1, GST-Siah2; test: Meso Scale electro-chemiluminescent Siah2 self-ubiquitination assay; format: biochemical
In short: (§1)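 Electrochemiluminescent format. GST-Siah2 or GST-RNF5 (5 pM final) is adsorbed onto glutathione-coated wells. Test compound is added in 100% DMSO. Reaction is started with a pre-charged ubiquitin-E1-E2 mix and runs 1 h at room temperature, then is stopped by Tris-buffered washes. SULFO-Tag antibody to ubiquitinated proteins is added and the signal is read. Library tested at 100 µM; hits confirmed by dose-response curves.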

UACC903 melanoma tumors = test: UACC903 melanoma xenograft in nude mice; format: in vivo, mouse
In short: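 UACC903 cells (1 × 10^6 in 100 µl PBS) are injected s.c. into the flank of 4-week-old male nude mice. From 1 week, test compound (2, 5 or 10 mg/kg; 0.1% DMSO final) is given i.p. twice weekly for 4 weeks, with tumors measured twice weekly. Harvested tumors: Z-fix, IHC for HIF-1α/pERK (HRP polymer, DAB, hematoxylin), TUNEL (peroxidase kit), and pERK/total ERK immunoblots.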

GST-Siah2 [3] = target: T1, GST-Siah2; test: In vitro protein-binding assay of GST-Siah2 with PHYL or Spry2
In short: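 GST-Siah2 was affinity-purified onto glutathione-Sepharose 4B beads. Spry2 and PHYL were made by coupled in vitro transcription/translation in reticulocyte lysate with [35S]-methionine and mixed with the GST fusion on glutathione beads. Bound protein was resolved on 12% SDS-PAGE and detected by autoradiography.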

PHD3 = PHD3 level and half-life; format: cell-based, mouse
In short: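 Immortalized MEFs are kept in 10% FBS with 0.1 mM non-essential amino acids and 0.2 mM 2-mercaptoethanol. Cells get test compound (25 µM), with or without 5 mM N-acetyl L-cysteine. PHD3 is blotted after 1% O2, 5 h; Spry2 under normoxia; HIF-1α in nuclear extracts. β-actin/lamin A are loading controls. For half-life, cycloheximide (20 µg/ml) is added after 5 h hypoxia and cells are harvested over time.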

SW1 melanoma cells = test: Semi-quantitative RT-PCR of HIF-1α and VEGF transcripts; format: cell-based, mouse
Siah2 [4] = target: T2, Siah2 (Mus musculus, UniProt Q06986); test: In vivo auto-ubiquitination of Siah2 in 293T cells; format: cell-based; settings: MEN 25 µM or MG132 40 µM, 6 h
T2 sequence (Q06986 1-325): T1 sequence (Q06986 1-325)
In short: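 293T cells (DMEM, 10% BS) were co-transfected with Flag-Siah2 with or without HA-ubiquitin and treated 24 h later. Cells were lysed in 2% SDS/TBS at 95°C for 10 min, diluted ninefold in 1% Triton X-100/2 mM EDTA, sonicated, precleared with protein G and clarified. Anti-Flag immunoprecipitation used 2 mg protein overnight at 4°C. After stringent washes, 8% SDS-PAGE was blotted with anti-HA and reprobed with anti-Flag.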

GST-RNF5 [5] = target: T3, GST-RNF5 (Homo sapiens, UniProt Q99942); test: Meso Scale electro-chemiluminescent RNF5 ubiquitination assay; format: biochemical
In short: as §1

SPRY2 = test: Spry2 expression in 293T cells transfected with Myc-Spry2 and HA-Siah2; format: cell-based; settings: 5 h
HIF-1α [6] = test: HIF-1α protein level in SW1 melanoma cells; format: cell-based; settings: SW1 mouse melanoma cells, hypoxia 1% O2, 5 h
Siah2 [7] = target: T2, Siah2; test: Siah steady-state levels in transfected 293T cells; format: cell-based
In short: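 293T cells (DMEM, 10% BS) were transiently transfected with HA-Siah2 or Flag-Siah1a (1 µg) by calcium phosphate or Lipofectamine. They were treated 24 h later with test compound at several concentrations, with DMSO as control. Lysates were immunoblotted for the tag with β-actin as loading control, using fluorescent secondary antibodies and infrared scanning.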

Siah1 = target: T4, Siah1 (Mus musculus, UniProt P61092); test: Siah1 ubiquitin ligase activity; format: biochemical
T4 sequence (P61092 1-282): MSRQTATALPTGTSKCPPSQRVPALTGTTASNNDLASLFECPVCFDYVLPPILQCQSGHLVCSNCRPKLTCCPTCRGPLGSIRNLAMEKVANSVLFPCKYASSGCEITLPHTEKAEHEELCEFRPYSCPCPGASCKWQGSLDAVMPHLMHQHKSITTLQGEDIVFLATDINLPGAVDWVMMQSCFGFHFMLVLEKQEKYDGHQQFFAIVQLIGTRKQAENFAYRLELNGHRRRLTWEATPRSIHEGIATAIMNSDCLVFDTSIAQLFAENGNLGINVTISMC

[8] = system: Human Microvascular Endothelial Cells (HMVEC); test: HMVEC tube formation with conditioned medium of treated SW1 cells; format: cell-based; settings: medium from SW1 cells treated 10 h under hypoxia; read after 16 h
UACC903 melanoma cells = test: Spry2 and pERK levels in UACC903 melanoma cells; format: cell-based, human; settings: 5 h
In short: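 UACC903 human melanoma cells are treated 5 h with a concentration series of test compound. Blots are probed overnight at 4°C and detected with fluorescent secondary antibodies. Total ERK or β-actin serves as loading control.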

GST-RNF5 [9] = target: T3, GST-RNF5; test: In vitro ubiquitination assay, Western blot with anti-ubiquitin; format: biochemical; settings: 100 µM
In short: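 Bacterially expressed GST-RNF5 was purified on glutathione resin. The reaction buffer was 50 mM Tris-HCl pH 8.0, 5 mM MgCl2, 0.5 mM DTT and 2 mM NaF, with HA-ubiquitin (2 µg), 2 mM ATP, E1 (50 ng) and purified His-UbcH5b E2 (250 ng). Test compound was present at 100 µM, and reactions ran 45 min at 37°C.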

VEGF = VEGF secretion from SW1 melanoma cells; format: cell-based, mouse; settings: 10 h, ELISA
HIF-1α [10] = test: HIF-1α protein level in 293T cells; format: cell-based; settings: hypoxia 1% O2, 5 h

T3 sequence (Q99942 whole entry): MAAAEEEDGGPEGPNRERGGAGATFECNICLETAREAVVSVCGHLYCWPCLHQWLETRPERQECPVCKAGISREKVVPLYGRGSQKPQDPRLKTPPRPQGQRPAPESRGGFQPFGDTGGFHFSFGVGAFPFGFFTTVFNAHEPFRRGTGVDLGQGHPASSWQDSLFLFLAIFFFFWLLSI

Siah2 auto-ubiquitination in vitro (GST-Siah2 [1]; 100 µM, new lots of compounds, Western blot): strongest degree of Siah2 inhibition
Siah2 auto-ubiquitination in vitro, dose dependence (GST-Siah2 [1]; GST-Siah2 on glutathione beads, increasing concentrations): attenuated in a dose-dependent manner
IC50 (GST-Siah2 [2]): 20 µM
IC50 (GST-RNF5 [5]): > 100 µM
Structure (SMILES): CC1=CC(=O)c2ccccc2C1=O [compound 1, menadione]
pERK levels in tumors (UACC903 melanoma tumors; IHC and immunoblot of xenograft tumors): effectively reduced the levels of pERK
HIF-1α expression in tumors (UACC903 melanoma tumors; IHC of xenograft tumors): lower levels of HIF-1α expression
degree of apoptosis in tumors (TUNEL) (UACC903 melanoma tumors; xenograft tumors): found to be higher
association of Siah2 with PHYL or Spry2 (GST-Siah2 [3]): without affecting the association with PHYL or Spry2
stabilization of PHD3 or Spry2, effect on HIF-1α, in presence of ROS scavenger (PHD3; MEF cells, 25 µM with 5 mM N-acetyl cysteine): not affected
steady state levels of endogenous PHD3 (PHD3; MEF cells, hypoxia 1% O2, 5 h, increasing concentrations): corresponding increase in the steady state levels of endogenous PHD3
increase of PHD3 or Spry2 expression in Siah KO cells (PHD3; Siah2 KO and Siah2/Siah1a DKO MEF, 25 µM): attenuated in the Siah2 KO and completely abolished in the Siah2/1a DKO cells
level of HIF-1α transcripts (SW1 melanoma cells): did not alter the level of HIF-1α transcripts
transcription of VEGF (SW1 melanoma cells): inhibited the transcription of the HIF-1α target gene, VEGF
Siah2 ubiquitination in vivo (Siah2 [4]): effectively inhibits Siah2 ubiquitination in vivo
Siah2-dependent decrease in SPRY2 expression (SPRY2): attenuated Siah2-dependent decrease in SPRY2 expression
HIF-1α expression (HIF-1α [6]): effectively reduced the level of HIF-1α expression
steady-state levels of Siah2 / Siah1a (Siah2 [7]): increase the steady-state levels of Siah2
Siah1 ubiquitin ligase activity (Siah1): attenuated Siah1 ubiquitin ligase activity
tube formation of HMVEC cells [8]: dose-dependent decrease in tube formation
ERK activity / phosphorylation (UACC903 melanoma cells): ERK activity was decreased
SPRY2 level (UACC903 melanoma cells): increase in SPRY2 level
RNF5 self-ubiquitination in vitro (GST-RNF5 [9]): did not reduce RNF5 self-ubiquitination activity
level of VEGF secreted (VEGF): proportionally reduced
HIF-1α expression (HIF-1α [10]): reduced the expression of HIF-1α in a dose-dependent manner

Structure (SMILES): CC(C)C[C@@H](C=O)NC(=O)[C@H](CC(C)C)NC(=O)[C@H](CC(C)C)NC(=O)OCc1ccccc1 [MG132] (Cbz-Leu-Leu-Leu-aldehyde)
Siah2 ubiquitination in vivo (Siah2 [4]): increased the ubiquitinated and unubiquitinated forms of Siah2
